ChEMBL document CHEMBL1125042, “Hypolipidemic activity of rifamycin derivatives” (J Med Chem, 1990)
In brackets after ≈: the same amount, converted by molar mass.

What was measured:
Type in all cases: functional
[1] = tested on: Staphylococcus aureus; assay: Antibacterial activity against Staphylococcus aureus 10B
Outline: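 Agar dilution on DST agar with 2-fold drug dilutions. Inoculum of 10⁴ viable S. aureus 10B was taken from liquid-nitrogen stock, thawed 30 min and not subcultured. It was applied by multipoint replicator and incubated overnight at 37 °C. MIC is the lowest concentration inhibiting growth relative to control cultures.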

[2] = tested on: Rattus norvegicus; assay: Hypolipidemic activity was determined in male rats, and high-density lipoprotein level was determined at 10 mg/kg
Outline: (§1)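 Male Wistar rats (200–230 g), eight per group, were dosed orally in PEG 400 at 8 a.m. for 4 days, plus a second dose at 4 p.m. on day 4. Rats were fasted 16 h and killed 16 h after the last dose. Sera from pairs of rats were pooled. LDL (up to 1.040 g/cm³) was separated by ultracentrifugation and the HDL infranatant taken. Cholesterol was measured enzymatically. Results are % versus vehicle control, mean ± SEM of four pools, Student's t test.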

[3] = tested on: Rattus norvegicus; assay: Tested for hypolipidemic activity in male rats, cholesterol was determined in serum at 10 mg/kg
Outline: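 Groups of eight male Wistar rats (200–230 g) dosed orally in PEG 400, either daily for 7 days (killed 24 h after the last dose) or for 4 days with a second dose on day 4 (killed 16 h later). Fasted 16 h. Paired sera pooled, lipoproteins separated by ultracentrifugation (1.006 and 1.040 g/cm³), HDL taken as the infranatant. Cholesterol measured enzymatically; % vs vehicle, mean ± SEM of four pools.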

[4] = tested on: Rattus norvegicus; assay: Hypolipidemic activity was determined in male rats, and low-density lipoprotein level was determined at 10 mg/kg; outline: as §1

Row | SMILES | MIC [1] | Activity [2] | Activity [3] | Activity [4]
1 | COC1/C=C/OC2(C)Oc3c(C)c(O)c4c(O)c(c(N5CCN(Cc6c(C)cc(C)cc6C)CC5)c(O)c4c3C2=O)NC(=O)/C(C)=C\C=C\C(C)C(O)C(C)C(=O)C(C)C(OC(C)=O)C1C (configuration not stated) | 2 µg/mL (≈ 2.19 µM) | -23% | -18% | -1%
2 | COC1/C=C/OC2(C)Oc3c(C)c(O)c4c(O)c(c(N5CCN(Cc6c(C)cc(C)cc6C)CC5)c(O)c4c3C2=O)NC(=O)/C(C)=C\C=C\C(C)C2OC(C)(C)OC(C2C)C(C)C(OC(C)=O)C1C (configuration not stated) | 8 µg/mL (≈ 8.38 µM) | -27% | -14% | -6%
3 | COC1/C=C/OC2(C)Oc3c(C)c(O)c4c(O)c(c(N5CCN(Cc6c(C)cc(C)cc6C)CC5)c(O)c4c3C2=O)NC(=O)/C(C)=C\C=C\C(C)C(OC(C)=O)C(C)C(OC(C)=O)C(C)C(OC(C)=O)C1C (configuration not stated) | 4 µg/mL (≈ 4.01 µM) | -24% | -24% | -19%
